Reference: article PMC4103641 (Bioscience and Microflora, 2011)
Marks after values point to notes of the source that are not given here. Each block holds one compound with its values, some of them ahead of it.

Legend:
human fecal suspension = experiment: Metabolism of isoflavones by human fecal suspensions; format: in vitro ADME; conditions: for 6HG detected after incubation / 6HGDG detected after incubation: substrate 6HGDG; for Daidzein detected after incubation: substrate Daidzein; for Genistein detected after incubation: substrate Genistein; for Glycitein detected after incubation: substrate Glycitein; for Tectorigenin detected after incubation: substrate Tectorigenin
[1] = Metabolism of isoflavones by homogenate of germfree mouse small intestine; format: in vitro ADME; conditions: for Aglycone detected after incubation against compound added / Glycoside detected after incubation against compound added: 3 days; for Hydrolysis by homogenate of germfree mouse small intestine (in words): without bacterial activity; for Metabolized by incubation with germfree mouse small intestine (in words): 3 days anaerobically, both pH 5.0 and 7.4
Procedure, shortened: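 Upper small intestine from 14-week-old male germfree BALB/cA mice, homogenised anaerobically in 9 volumes BHI broth at pH 7.4 or 5.0. Test compound added from 5 mmol/l DMSO stock. Flavone internal standard added, then 5 extractions with equal-volume butanol, redissolved in 50% ethanol. Reversed-phase ODS HPLC (30 °C, acetonitrile/water/acetic acid gradient) with 260 nm diode-array detection. Values are % detected versus added.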

Compound: O=c1c(-c2ccc(O)cc2)coc2cc(O[C@@H]3O[C@H](CO)[C@@H](O)[C@H](O)[C@H]3O)c(O[C@@H]3O[C@H](CO)[C@@H](O)[C@H](O)[C@H]3O)c(O)c12 [6HGDG, 6-hydroxygenistein 6,7-di-O-glucoside]
- Metabolism by human fecal bacteria (in words) (human fecal suspension; incubation for 3 days): completely metabolized
- Metabolism by human fecal bacteria (in words) (human fecal suspension; incubation for 3 days, listed as 6-hydroxygenistein 6,7-di-O-glucoside): highly metabolized
- 6HGDG metabolized to its aglycone, 6HG (human fecal suspension; six out of 10 samples): 9 to 56%
- 6HG detected after incubation (human fecal suspension; Mix, mixture of 10 samples): 0.0%
- 6HGDG detected after incubation (human fecal suspension; Mix, mixture of 10 samples): 0.0%
- 6HG detected after incubation (human fecal suspension; fecal sample no. 1): 55.8%
- 6HGDG detected after incubation (human fecal suspension; fecal sample no. 1): 0.0^a %
- 6HG detected after incubation (human fecal suspension; fecal sample no. 2): 40.8%
- 6HGDG detected after incubation (human fecal suspension; fecal sample no. 2): 0.0%
- 6HG detected after incubation (human fecal suspension; fecal sample no. 3): 26.6%
- 6HGDG detected after incubation (human fecal suspension; fecal sample no. 3): 0.0%
- 6HG detected after incubation (human fecal suspension; fecal sample no. 4): 28.4%
- 6HGDG detected after incubation (human fecal suspension; fecal sample no. 4): 0.0%
- 6HG detected after incubation (human fecal suspension; fecal sample no. 5): 18.4%
- 6HGDG detected after incubation (human fecal suspension; fecal sample no. 5): 0.0%
- 6HG detected after incubation (human fecal suspension; fecal sample no. 6): 8.7%
- 6HGDG detected after incubation (human fecal suspension; fecal sample no. 6): 0.0%
- 6HG detected after incubation (human fecal suspension; fecal sample no. 7): 0.0%
- 6HGDG detected after incubation (human fecal suspension; fecal sample no. 7): 0.0%
- 6HG detected after incubation (human fecal suspension; fecal sample no. 8): 0.0%
- 6HGDG detected after incubation (human fecal suspension; fecal sample no. 8): 0.0%
- 6HG detected after incubation (human fecal suspension; fecal sample no. 9): 0.0%
- 6HGDG detected after incubation (human fecal suspension; fecal sample no. 9): 0.0%
- 6HG detected after incubation (human fecal suspension; fecal sample no. 10): 0.0%
- 6HGDG detected after incubation (human fecal suspension; fecal sample no. 10): 0.0%
- Aglycone detected after incubation against compound added ([1]; pH 5.0): 0.0%
- Glycoside detected after incubation against compound added ([1]; pH 5.0): 99.4%
- Aglycone detected after incubation against compound added ([1]; pH 7.4): 0.0%
- Glycoside detected after incubation against compound added ([1]; pH 7.4): 106.2^a %
- Hydrolysis by homogenate of germfree mouse small intestine (in words) [1]: not hydrolyzed

Compound: O=c1c(-c2ccc(O)cc2)coc2cc(O[C@@H]3O[C@H](CO)[C@@H](O)[C@H](O)[C@H]3O)cc(O)c12 [Genistin]
- Metabolized by incubation with germfree mouse small intestine (in words) [1]: completely metabolized
- Glycoside detected after incubation against compound added ([1]; pH 5.0): 0.0%
- Glycoside detected after incubation against compound added ([1]; pH 7.4): 0.0%
- Hydrolysis by homogenate of germfree mouse small intestine (in words) [1]: highly hydrolyzed

Compound: COc1cc2c(=O)c(-c3ccc(O)cc3)coc2cc1O[C@@H]1O[C@H](CO)[C@@H](O)[C@H](O)[C@H]1O [Glycitin, glycitin]
- Glycitin metabolized detected as glycitein [1]: about 65%
- Metabolized by incubation with germfree mouse small intestine (in words) [1]: completely metabolized
- Aglycone detected after incubation against compound added ([1]; pH 5.0): 65.5%
- Glycoside detected after incubation against compound added ([1]; pH 5.0): 0.0%
- Aglycone detected after incubation against compound added ([1]; pH 7.4): 62.1%
- Glycoside detected after incubation against compound added ([1]; pH 7.4): 0.0%
- Hydrolysis by homogenate of germfree mouse small intestine (in words) [1]: highly hydrolyzed

Compound: COc1c(O[C@@H]2O[C@H](CO[C@@H]3OC[C@@H](O)[C@H](O)[C@H]3O)[C@@H](O)[C@H](O)[C@H]2O)cc2occ(-c3ccc(O)cc3)c(=O)c2c1O [TGXG, Tectorigenin 7-O-xylosylglucoside]
- Substrate metabolized ([1]; pH 5.0): More than 95%
- Aglycone detected after incubation against compound added ([1]; pH 5.0): 97.1%
- Glycoside detected after incubation against compound added ([1]; pH 5.0): 4.9%
- Substrate metabolized ([1]; pH 7.4): 40%
- Aglycone detected after incubation against compound added ([1]; pH 7.4): 43.7%
- Glycoside detected after incubation against compound added ([1]; pH 7.4): 60.7%
- Hydrolysis by homogenate of germfree mouse small intestine (in words) [1]: highly hydrolyzed

Compound: COc1c(O[C@@H]2O[C@H](CO)[C@@H](O)[C@H](O)[C@H]2O)cc2occ(-c3ccc(O)cc3)c(=O)c2c1O [Tectoridin, tectoridin]
- Metabolized by incubation with germfree mouse small intestine (in words) [1]: completely metabolized
- Glycoside detected after incubation against compound added ([1]; pH 5.0): 0.0%
- Glycoside detected after incubation against compound added ([1]; pH 7.4): 0.0%
- Hydrolysis by homogenate of germfree mouse small intestine (in words) [1]: highly hydrolyzed

More lines, now with the values ahead:

- Daidzein detected after incubation (human fecal suspension; Mix, mixture of 10 samples): 30.1%
- Daidzein detected after incubation (human fecal suspension; fecal sample no. 1): 84.5%
- Daidzein detected after incubation (human fecal suspension; fecal sample no. 2): 90.8%
- Daidzein detected after incubation (human fecal suspension; fecal sample no. 3): 60.3%
- Daidzein detected after incubation (human fecal suspension; fecal sample no. 4): 96.4%
- Daidzein detected after incubation (human fecal suspension; fecal sample no. 5): 8.0%
- Daidzein detected after incubation (human fecal suspension; fecal sample no. 6): 0.0%
- Daidzein detected after incubation (human fecal suspension; fecal sample no. 7): 62.6%
- Daidzein detected after incubation (human fecal suspension; fecal sample no. 8): 13.9%
- Daidzein detected after incubation (human fecal suspension; fecal sample no. 9): 81.4%
- Daidzein detected after incubation (human fecal suspension; fecal sample no. 10): 8.4%
- Detected intact after incubation ([1]; aglycone-form substrate): More than 95%
Compound: O=c1c(-c2ccc(O)cc2)coc2cc(O)ccc12 [Daidzein, daidzein]

- Detected as intact substrate (human fecal suspension; 1 sample): 70%
- Substrate metabolized (human fecal suspension; 1 sample, incubation for 3 days): 94%
- Found intact (human fecal suspension; 2 samples): more than 90%
- Metabolites detected, including 6HG and equol (in words) (human fecal suspension; any incubates): No metabolites
- Substrate metabolized (in words) (human fecal suspension; mixed human feces): completely
- Genistein detected after incubation (human fecal suspension; Mix, mixture of 10 samples): 0.0%
- Genistein detected after incubation (human fecal suspension; fecal sample no. 1): 70.9%
- Genistein detected after incubation (human fecal suspension; fecal sample no. 2): 91.2%
- Genistein detected after incubation (human fecal suspension; fecal sample no. 3): 99.0%
- Genistein detected after incubation (human fecal suspension; fecal sample no. 4): 5.9%
- Genistein detected after incubation (human fecal suspension; fecal sample no. 5): 0.0%
- Genistein detected after incubation (human fecal suspension; fecal sample no. 6): 0.0%
- Genistein detected after incubation (human fecal suspension; fecal sample no. 7): 0.0%
- Genistein detected after incubation (human fecal suspension; fecal sample no. 8): 0.0%
- Genistein detected after incubation (human fecal suspension; fecal sample no. 9): 0.0%
- Genistein detected after incubation (human fecal suspension; fecal sample no. 10): 0.0%
- Detected intact after incubation ([1]; aglycone-form substrate): More than 95%
Compound: O=c1c(-c2ccc(O)cc2)coc2cc(O)cc(O)c12 [Genistein]

- Substrate metabolized (human fecal suspension; all fecal samples including the mixed sample): At least 75%
- Glycitein detected after incubation (human fecal suspension; Mix, mixture of 10 samples): 8.0%
- Glycitein detected after incubation (human fecal suspension; fecal sample no. 1): 24.6^a %
- Glycitein detected after incubation (human fecal suspension; fecal sample no. 2): 17.5%
- Glycitein detected after incubation (human fecal suspension; fecal sample no. 3): 2.7%
- Glycitein detected after incubation (human fecal suspension; fecal sample no. 4): 10.7%
- Glycitein detected after incubation (human fecal suspension; fecal sample no. 5): 7.1%
- Glycitein detected after incubation (human fecal suspension; fecal sample no. 6): 0.0%
- Glycitein detected after incubation (human fecal suspension; fecal sample no. 7): 12.2%
- Glycitein detected after incubation (human fecal suspension; fecal sample no. 8): 3.2%
- Glycitein detected after incubation (human fecal suspension; fecal sample no. 9): 0.0%
- Glycitein detected after incubation (human fecal suspension; fecal sample no. 10): 5.6%
- Substrate added that was resolved (in words) ([1]; aglycone-form substrate): about a half
Compound: COc1cc2c(=O)c(-c3ccc(O)cc3)coc2cc1O [Glycitein, glycitein]

- Substrate metabolized (in words) (human fecal suspension; 1 fecal sample): about half
- Substrate metabolized (in words) (human fecal suspension; 8 of 10 fecal samples): metabolized completely
- Metabolite detected (in words) (human fecal suspension; mixed human feces): no metabolite was detected
- Substrate metabolized (in words) (human fecal suspension; mixed human feces): completely
- Tectorigenin detected after incubation (human fecal suspension; Mix, mixture of 10 samples): 0.0%
- Tectorigenin detected after incubation (human fecal suspension; fecal sample no. 1): 53.5%
- Tectorigenin detected after incubation (human fecal suspension; fecal sample no. 2): 2.6%
- Tectorigenin detected after incubation (human fecal suspension; fecal sample no. 3): 0.0%
- Tectorigenin detected after incubation (human fecal suspension; fecal sample no. 4): 0.0%
- Tectorigenin detected after incubation (human fecal suspension; fecal sample no. 5): 0.0%
- Tectorigenin detected after incubation (human fecal suspension; fecal sample no. 6): 0.0%
- Tectorigenin detected after incubation (human fecal suspension; fecal sample no. 7): 0.0%
- Tectorigenin detected after incubation (human fecal suspension; fecal sample no. 8): 0.0%
- Tectorigenin detected after incubation (human fecal suspension; fecal sample no. 9): 0.0%
- Tectorigenin detected after incubation (human fecal suspension; fecal sample no. 10): 0.0%
- Detected intact after incubation ([1]; aglycone-form substrate): More than 95%
Compound: COc1c(O)cc2occ(-c3ccc(O)cc3)c(=O)c2c1O [Tectorigenin, tectorigenin]
